Assay results: ChEMBL document CHEMBL4382258, “Design and Optimization of Sulfone Pyrrolidine Sulfonamide Antagonists of Transient Receptor Potential Vanilloid-4 with in Vivo Activity in a Pulmonary Edema Model” (J Med Chem, 2018)

Legend:
[1] = Clearance in Sprague-Dawley rat at 1 mg/kg, iv administered as 30 mins infusion by LC/MS/MS analysis; format: ADME, organism-based; settings: in vivo
[2] = Oral bioavailability in Sprague-Dawley rat at 2 mg/kg by LC/MS/MS analysis; format: ADME, organism-based; settings: in vivo
[3] = Permeability of the compound by PAMPA; format: ADME; settings: read-out: permeability
[4] = target: Transient receptor potential cation channel subfamily A member 1 (Homo sapiens, UniProt O75762); assay: Antagonist activity at TRPA1 (unknown origin)
[5] = target: Transient receptor potential cation channel subfamily M member 2 (Homo sapiens, UniProt O94759); assay: Antagonist activity at TRPM2 (unknown origin)
[6] = target: Transient receptor potential cation channel subfamily V member 4 (Rattus norvegicus, UniProt Q9ERZ8); assay: Antagonist activity at rat TRPV4 expressed in BHK/AC9 cells assessed as inhibition of GSK634775-induced […] pre-incubated for 10 mins followed by agonist addition by Fluo-4-AM dye-based FLIPR assay; format: cell-based
[7] = Fraction unbound in Sprague-Dawley rat heart failure-induced pulmonary edema model at 0.02 to 0.21 ug/kg, iv bolus loading dose followed by 0.3 to 2.3 ug/kg/min, iv continuous infusion dose for 60 mins; format: ADME, organism-based; settings: in vivo
[8] = AUC (0 to t) in rat at 98 mg/kg, po; format: ADME, organism-based; settings: in vivo
[9] = Dose normalized AUC (0 to t) in rat at 98 mg/kg, po; format: ADME, organism-based; settings: in vivo
[10] = Dose normalized AUC (0 to t) in dog at 0.9 mg/kg, po; format: ADME, organism-based, Canis lupus familiaris; settings: in vivo
[11] = Dose normalized AUC (0 to t) in dog at 30 mg/kg, po; format: ADME, organism-based, Canis lupus familiaris; settings: in vivo
[12] = Plasma concentration in Sprague-Dawley rat heart failure-induced pulmonary edema model at 0.07 ug/kg, iv bolus loading dose followed by 0.8 ug/kg/min, iv continuous infusion dose for 60 mins; format: ADME, organism-based; settings: 7e-05 mg/kg
[13] = system: Rattus norvegicus; assay: Reversal of heart failure-induced pulmonary edema in Sprague-Dawley rat assessed as inhibition of GSK1016790A-induced increase in lung wet weight to body weight ratio at 0.21 ug/kg, iv bolus loading dose followed by 2.3 ug/kg/min, iv continuous infusion dose for 60 mins prior to agonist administration relative to control; format: functional
Procedure, shortened: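 Rats given vehicle or antagonist by i.v. infusion, then agonist GSK1016790A i.v. at 10 µg/kg/min for 10 min (100 µg/kg total). Edema scored as wet lung weight/body weight ratio against naïve animals; inhibition computed from the agonist response; mean ± SEM.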

Transient receptor potential cation channel subfamily A member 1, sequence (O75762 whole entry): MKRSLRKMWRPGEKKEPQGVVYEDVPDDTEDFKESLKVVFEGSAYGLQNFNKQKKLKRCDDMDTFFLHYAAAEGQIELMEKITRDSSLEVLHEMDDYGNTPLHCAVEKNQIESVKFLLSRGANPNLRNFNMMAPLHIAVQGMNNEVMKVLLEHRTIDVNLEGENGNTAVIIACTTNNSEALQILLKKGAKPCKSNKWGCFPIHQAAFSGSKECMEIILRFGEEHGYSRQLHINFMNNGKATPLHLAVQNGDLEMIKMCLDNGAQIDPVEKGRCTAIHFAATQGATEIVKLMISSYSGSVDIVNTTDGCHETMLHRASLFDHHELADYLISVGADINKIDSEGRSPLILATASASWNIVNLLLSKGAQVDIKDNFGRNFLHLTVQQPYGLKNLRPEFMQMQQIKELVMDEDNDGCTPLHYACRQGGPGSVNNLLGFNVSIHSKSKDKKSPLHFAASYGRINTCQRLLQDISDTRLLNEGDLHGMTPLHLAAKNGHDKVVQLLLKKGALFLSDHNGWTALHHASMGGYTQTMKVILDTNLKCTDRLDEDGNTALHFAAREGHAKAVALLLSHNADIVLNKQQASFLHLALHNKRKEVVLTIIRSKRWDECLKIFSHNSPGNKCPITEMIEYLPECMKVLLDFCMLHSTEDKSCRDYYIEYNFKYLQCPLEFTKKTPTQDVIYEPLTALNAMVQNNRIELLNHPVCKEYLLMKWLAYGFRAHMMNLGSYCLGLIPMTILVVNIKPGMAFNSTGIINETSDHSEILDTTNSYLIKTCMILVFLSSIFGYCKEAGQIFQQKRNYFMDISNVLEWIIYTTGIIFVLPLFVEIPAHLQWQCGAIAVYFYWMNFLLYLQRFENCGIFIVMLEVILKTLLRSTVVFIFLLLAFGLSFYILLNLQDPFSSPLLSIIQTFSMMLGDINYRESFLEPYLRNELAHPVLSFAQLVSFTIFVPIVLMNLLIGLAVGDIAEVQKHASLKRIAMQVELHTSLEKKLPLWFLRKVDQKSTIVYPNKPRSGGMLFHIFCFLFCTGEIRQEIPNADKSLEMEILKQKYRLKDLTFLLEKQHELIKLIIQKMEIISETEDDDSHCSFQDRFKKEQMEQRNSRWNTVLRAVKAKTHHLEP
Transient receptor potential cation channel subfamily V member 4, sequence (Q9ERZ8 whole entry, the tested form may be a part): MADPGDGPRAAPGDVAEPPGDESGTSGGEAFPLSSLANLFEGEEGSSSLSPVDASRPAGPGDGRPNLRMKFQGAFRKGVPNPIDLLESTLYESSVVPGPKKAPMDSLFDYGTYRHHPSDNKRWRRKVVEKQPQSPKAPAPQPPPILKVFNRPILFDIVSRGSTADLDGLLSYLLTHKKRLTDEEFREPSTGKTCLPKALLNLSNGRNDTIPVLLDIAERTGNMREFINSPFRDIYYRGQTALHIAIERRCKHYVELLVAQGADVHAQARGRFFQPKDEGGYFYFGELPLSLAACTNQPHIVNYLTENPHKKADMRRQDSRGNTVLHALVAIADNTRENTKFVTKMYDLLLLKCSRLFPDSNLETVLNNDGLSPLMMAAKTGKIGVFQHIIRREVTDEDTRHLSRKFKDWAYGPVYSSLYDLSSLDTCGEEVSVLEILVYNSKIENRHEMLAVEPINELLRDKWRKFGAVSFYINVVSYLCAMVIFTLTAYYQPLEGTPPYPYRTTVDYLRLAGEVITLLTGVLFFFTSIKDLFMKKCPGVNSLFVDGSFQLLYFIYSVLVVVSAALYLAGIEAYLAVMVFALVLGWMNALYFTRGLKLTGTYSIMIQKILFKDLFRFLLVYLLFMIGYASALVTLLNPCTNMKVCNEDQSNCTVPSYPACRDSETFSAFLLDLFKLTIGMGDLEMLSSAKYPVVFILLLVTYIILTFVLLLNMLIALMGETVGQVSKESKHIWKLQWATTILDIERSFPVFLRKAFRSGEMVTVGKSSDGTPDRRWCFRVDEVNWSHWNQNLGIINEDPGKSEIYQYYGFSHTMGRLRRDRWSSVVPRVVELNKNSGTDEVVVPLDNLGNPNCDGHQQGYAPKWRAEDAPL
Transient receptor potential cation channel subfamily M member 2, sequence (O94759 whole entry): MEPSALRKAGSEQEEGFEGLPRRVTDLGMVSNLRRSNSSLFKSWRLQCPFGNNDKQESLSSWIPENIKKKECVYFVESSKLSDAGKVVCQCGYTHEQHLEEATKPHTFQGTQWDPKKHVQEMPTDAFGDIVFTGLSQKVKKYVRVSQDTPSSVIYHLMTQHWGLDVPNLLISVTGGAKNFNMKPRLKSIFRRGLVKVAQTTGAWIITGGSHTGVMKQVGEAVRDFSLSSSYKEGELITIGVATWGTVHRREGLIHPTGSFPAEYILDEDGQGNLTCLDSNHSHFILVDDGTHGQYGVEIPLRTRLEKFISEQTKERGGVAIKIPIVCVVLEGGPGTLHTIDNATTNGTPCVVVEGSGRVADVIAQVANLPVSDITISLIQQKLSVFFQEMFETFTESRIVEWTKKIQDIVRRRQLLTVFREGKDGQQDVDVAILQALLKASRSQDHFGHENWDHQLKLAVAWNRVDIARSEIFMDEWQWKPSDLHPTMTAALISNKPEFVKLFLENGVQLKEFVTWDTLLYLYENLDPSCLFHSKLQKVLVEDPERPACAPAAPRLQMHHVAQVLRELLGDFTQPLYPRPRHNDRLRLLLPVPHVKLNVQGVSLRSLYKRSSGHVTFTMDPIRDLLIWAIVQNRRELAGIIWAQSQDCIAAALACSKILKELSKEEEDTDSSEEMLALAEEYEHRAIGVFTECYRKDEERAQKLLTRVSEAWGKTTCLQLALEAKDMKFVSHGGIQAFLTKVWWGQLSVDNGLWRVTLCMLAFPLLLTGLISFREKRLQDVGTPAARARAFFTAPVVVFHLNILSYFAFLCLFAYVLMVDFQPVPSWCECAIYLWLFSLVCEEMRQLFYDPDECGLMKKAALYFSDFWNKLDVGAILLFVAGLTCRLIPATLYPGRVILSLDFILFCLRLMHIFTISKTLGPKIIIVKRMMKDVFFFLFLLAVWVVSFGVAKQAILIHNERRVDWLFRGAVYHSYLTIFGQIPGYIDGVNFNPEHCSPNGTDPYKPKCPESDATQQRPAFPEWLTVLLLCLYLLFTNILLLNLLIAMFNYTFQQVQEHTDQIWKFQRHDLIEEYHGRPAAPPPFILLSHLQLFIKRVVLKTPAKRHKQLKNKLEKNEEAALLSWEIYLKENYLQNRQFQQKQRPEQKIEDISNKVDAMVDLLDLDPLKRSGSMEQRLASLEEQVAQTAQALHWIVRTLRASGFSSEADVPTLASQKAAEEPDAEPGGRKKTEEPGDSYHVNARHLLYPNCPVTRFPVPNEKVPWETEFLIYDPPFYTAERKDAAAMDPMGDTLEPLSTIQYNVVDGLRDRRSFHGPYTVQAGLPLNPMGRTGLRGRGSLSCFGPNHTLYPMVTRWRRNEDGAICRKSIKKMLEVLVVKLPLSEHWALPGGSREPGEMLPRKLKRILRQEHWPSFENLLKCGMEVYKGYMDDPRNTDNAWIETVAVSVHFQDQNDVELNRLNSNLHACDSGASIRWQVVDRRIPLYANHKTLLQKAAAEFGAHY

With `N#Cc1ccc(S(=O)(=O)N2C[C@H](S(=O)(=O)c3ccc(Cl)cc3)[C@](O)(CO)C2)c(Cl)c1` the clearance [1] was 49 mL/min/kg, the bioavailability [2] was 100% and the Papp [3] was 35 ×10⁻⁶ cm/s. The IC50 [4] was greater than 30 µM, the IC50 [5] was greater than 30 µM and the IC50 [6] was 0.004 µM. For the same compound, the fraction unbound at 1 h [7] was 0.042, the AUC(0-t) [8] was 40000 ng·h/mL and the AUCt/dose [9] was 0.4 kg·h/L. For the same compound, the AUCt/dose [10] was 2.9 kg·h/L, the AUCt/dose [11] was 3 kg·h/L and the concentration at 1 h [12] was 52 nM. The “inhibition (INH)” value [13] was 99%.
